Measured values taken from PMC2963662 (Neuropharmacology, 2010).

What was measured:
Assay in all cases: two-electrode voltage clamp, Xenopus oocytes
Format in all cases: cell-based
[1] = biological target: α5β3γ2 GABAA receptor (rat, oocytes) (Rattus norvegicus, UniProt P18508+P19969); conditions: read-out: α5
Summary of the method: (§1)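 Oocytes from Xenopus laevis were injected with mRNA made from rat GABAA subunit cDNAs. Two-electrode voltage clamp was done at room temperature, holding at −60 mV, with electrodes filled with […]. Cells were perfused at 6 ml/min with Ringer (90 mM NaCl, 5 mM HEPES pH 7.4, 1 mM MgCl2, KCl, CaCl2). Drug in 0.1% DMSO final was pre-applied for 30 sec, then co-applied with GABA until peak, with washes of up to 15 min.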

[2] = biological target: α1β3γ2 GABAA receptor (rat, oocytes) (Rattus norvegicus, UniProt P18508+P62813); conditions: read-out: α1
α1β3γ2 GABAA receptor (rat, oocytes), sequence (P62813 28-455): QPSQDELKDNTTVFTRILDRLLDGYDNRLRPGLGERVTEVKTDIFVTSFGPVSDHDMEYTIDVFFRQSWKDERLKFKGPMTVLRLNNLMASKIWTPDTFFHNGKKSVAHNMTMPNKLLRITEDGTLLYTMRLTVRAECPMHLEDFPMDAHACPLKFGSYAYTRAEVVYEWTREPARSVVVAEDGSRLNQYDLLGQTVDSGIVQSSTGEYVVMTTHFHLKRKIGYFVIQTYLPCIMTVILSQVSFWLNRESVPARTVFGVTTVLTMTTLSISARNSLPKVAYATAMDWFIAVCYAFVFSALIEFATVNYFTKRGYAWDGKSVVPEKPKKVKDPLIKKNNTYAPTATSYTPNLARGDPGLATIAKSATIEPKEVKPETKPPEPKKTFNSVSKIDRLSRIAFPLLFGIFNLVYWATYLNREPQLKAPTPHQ
α1β3γ2 GABAA receptor (rat, oocytes), sequence (P18508 39-466): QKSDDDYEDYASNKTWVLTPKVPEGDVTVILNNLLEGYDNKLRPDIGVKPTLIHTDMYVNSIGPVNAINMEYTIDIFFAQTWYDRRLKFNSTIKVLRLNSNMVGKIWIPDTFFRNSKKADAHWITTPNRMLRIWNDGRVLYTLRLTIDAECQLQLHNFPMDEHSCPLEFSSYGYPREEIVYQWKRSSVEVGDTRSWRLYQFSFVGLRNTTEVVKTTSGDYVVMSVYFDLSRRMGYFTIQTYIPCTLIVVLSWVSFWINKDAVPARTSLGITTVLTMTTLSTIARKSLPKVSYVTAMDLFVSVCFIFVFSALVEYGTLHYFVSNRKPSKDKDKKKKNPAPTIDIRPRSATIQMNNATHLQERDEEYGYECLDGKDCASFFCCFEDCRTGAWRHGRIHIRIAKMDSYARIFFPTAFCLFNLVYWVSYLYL
α1β3γ2 GABAA receptor (rat, oocytes), sequence (P63079 26-473 partner): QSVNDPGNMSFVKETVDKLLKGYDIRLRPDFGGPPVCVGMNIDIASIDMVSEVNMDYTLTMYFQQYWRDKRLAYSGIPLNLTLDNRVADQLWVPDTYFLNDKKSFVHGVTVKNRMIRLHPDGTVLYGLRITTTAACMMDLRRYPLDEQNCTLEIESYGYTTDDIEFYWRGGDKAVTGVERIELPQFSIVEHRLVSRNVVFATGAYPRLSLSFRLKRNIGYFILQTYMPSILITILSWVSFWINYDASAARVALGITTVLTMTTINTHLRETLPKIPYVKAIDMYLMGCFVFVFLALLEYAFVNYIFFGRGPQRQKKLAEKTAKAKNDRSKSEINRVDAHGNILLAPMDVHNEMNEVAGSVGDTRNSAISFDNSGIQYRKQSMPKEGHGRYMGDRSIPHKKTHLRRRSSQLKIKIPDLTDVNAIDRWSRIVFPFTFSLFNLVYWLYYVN
Summary of the method: as §1

[3] = biological target: α2β3γ2 GABAA receptor (rat, oocytes) (Rattus norvegicus, UniProt P18508+P23576); conditions: read-out: α2
α2β3γ2 GABAA receptor (rat, oocytes), sequence (P23576 29-451): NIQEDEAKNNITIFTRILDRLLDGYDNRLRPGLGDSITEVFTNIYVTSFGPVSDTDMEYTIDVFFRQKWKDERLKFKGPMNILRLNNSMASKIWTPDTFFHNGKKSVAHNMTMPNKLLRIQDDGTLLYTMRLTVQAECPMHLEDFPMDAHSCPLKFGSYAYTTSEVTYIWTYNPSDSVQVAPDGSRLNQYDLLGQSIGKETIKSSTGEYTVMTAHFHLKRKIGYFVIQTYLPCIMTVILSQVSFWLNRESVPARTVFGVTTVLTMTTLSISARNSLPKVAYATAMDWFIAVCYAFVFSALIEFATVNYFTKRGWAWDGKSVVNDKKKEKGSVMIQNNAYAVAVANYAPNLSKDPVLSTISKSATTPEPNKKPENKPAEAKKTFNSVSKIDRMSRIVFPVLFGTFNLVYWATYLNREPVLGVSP
α2β3γ2 GABAA receptor (rat, oocytes), sequence (P18508 39-466): as the sequence (P18508 39-466) above
α2β3γ2 GABAA receptor (rat, oocytes), sequence (P63079 26-473 partner): as the sequence (P63079 26-473 partner) above
Summary of the method: as §1

[4] = biological target: α3β3γ2 GABAA receptor (rat, oocytes) (Rattus norvegicus, UniProt P18508+P20236); conditions: read-out: α3
α3β3γ2 GABAA receptor (rat, oocytes), sequence (P20236 29-493): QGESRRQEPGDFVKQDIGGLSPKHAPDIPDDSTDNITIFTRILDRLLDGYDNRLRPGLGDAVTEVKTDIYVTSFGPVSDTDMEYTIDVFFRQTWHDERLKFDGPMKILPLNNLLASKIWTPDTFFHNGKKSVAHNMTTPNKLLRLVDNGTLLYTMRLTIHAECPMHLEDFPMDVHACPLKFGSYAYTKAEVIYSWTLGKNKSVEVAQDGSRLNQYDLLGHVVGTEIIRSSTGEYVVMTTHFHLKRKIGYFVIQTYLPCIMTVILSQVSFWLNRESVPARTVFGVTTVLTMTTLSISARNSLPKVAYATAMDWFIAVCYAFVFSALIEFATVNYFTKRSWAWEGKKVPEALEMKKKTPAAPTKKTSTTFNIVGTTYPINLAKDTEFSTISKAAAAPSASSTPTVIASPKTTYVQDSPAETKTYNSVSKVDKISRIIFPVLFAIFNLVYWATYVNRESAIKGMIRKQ
α3β3γ2 GABAA receptor (rat, oocytes), sequence (P18508 39-466): as the sequence (P18508 39-466) above
α3β3γ2 GABAA receptor (rat, oocytes), sequence (P63079 26-473 partner): as the sequence (P63079 26-473 partner) above
Summary of the method: as §1

α5β3γ2 GABAA receptor (rat, oocytes), sequence (P19969 26-464): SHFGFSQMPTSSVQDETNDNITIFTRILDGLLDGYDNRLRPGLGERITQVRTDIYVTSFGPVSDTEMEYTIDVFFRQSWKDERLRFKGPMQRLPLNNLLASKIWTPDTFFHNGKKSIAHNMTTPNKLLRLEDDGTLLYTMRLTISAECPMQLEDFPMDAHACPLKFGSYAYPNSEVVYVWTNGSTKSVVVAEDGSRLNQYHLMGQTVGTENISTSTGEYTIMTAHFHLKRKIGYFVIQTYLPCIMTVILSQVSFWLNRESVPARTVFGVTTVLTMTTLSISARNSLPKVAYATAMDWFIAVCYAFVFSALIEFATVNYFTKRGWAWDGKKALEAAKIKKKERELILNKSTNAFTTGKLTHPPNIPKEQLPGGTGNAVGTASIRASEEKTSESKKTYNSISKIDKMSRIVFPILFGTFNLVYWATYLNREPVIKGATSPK
α5β3γ2 GABAA receptor (rat, oocytes), sequence (P18508 39-466): as the sequence (P18508 39-466) above
α5β3γ2 GABAA receptor (rat, oocytes), sequence (P63079 26-473 partner): as the sequence (P63079 26-473 partner) above

| Structure (SMILES) | activity at 1 µM [1] [%] | activity at 1 µM [2] [%] | activity at 1 µM [3] [%] | activity at 1 µM [4] [%] |
| --- | --- | --- | --- | --- |
| C#Cc1ccc2c(c1)C(c1ccccc1F)=N[C@@H](C)c1c(C(=O)OCC)ncn1-2 [SH-053-2'F-S-CH3, (S)-8-ethynyl-6-(2-fluoro-phenyl)-4-methyl-4H-2,5,10b-triaza-benzo[e]azulene-3-carboxylic acid ethyl ester] | 389 |  |  |  |
| CN1C(=O)CN=C(c2ccccc2)c2cc(Cl)ccc21 [Diazepam] | 342 | 314 | 536 | 752 |
